Results on six compounds are retold here after ChEMBL document CHEMBL4359812, “Nitric Oxide-Releasing Selective Estrogen Receptor Modulators: A Bifunctional Approach to Improve the Therapeutic Index” (J Med Chem, 2019).

The nature of data set [1]: Drug metabolism in pH 7.5 PBS assessed as nitric oxide release at 50 uM measured after 90 mins in presence of L-cysteine by 2,3-diaminonaphthalene-based fluorescence assay. In short, it runs like this:
(§1)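 Compound incubated 90 min at 37 °C in PBS pH 7.5 alone, with human plasma, with 50 μM K3[Fe(CN)6], or with 5 mM L-cysteine. Nitrite reacted with 2,3-diaminonaphthalene under acid to give fluorescent naphthotriazole; HgCl2 added to release S-nitrosothiol-bound NO. Release given as % of 1 mol NO/mol compound; 3−4 experiments in duplicate (n = 6−8), mean ± SEM.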

A short description of data set [2]: Drug metabolism in pH 7.5 PBS assessed as free nitrite level at 50 uM measured after 90 mins in presence of L-cysteine by 2,3-diaminonaphthalene-based fluorescence assay. In short, it runs like this:
as §1

Data set [3] concerns A2058. The data set is described as follows: Antiproliferative activity against human A2058 cells assessed as cell viability at 50 uM measured after 24 hrs by celltiter-blue assay relative to control. It is filed as functional. The conditions noted are these: A2058, 24 h, read-out: Activity. In a few lines:
(§2)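 Human melanoma cells seeded at 8.5 × 10^4 cells/well in 96-well plates and treated 24 h with test compound (up to 50 μM) against a DMSO control; viability read as in the group's earlier method. Three to five independent experiments (n = 9−15); mean ± SEM, ANOVA with Bonferroni post hoc test vs DMSO.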
For orientation: Resazurin is reduced to fluorescent resorufin, in cell work by metabolically active cells.

A short description of data set [4]: Drug metabolism in pH 7.5 PBS assessed as S-nitroso-thiol level at 50 uM measured after 90 mins in presence of L-cysteine by 2,3-diaminonaphthalene-based fluorescence assay. In a few lines: as §1
The target in the next data set is Estrogen receptor beta (Homo sapiens, UniProt Q92731).
Estrogen receptor beta, sequence (Q92731 whole entry): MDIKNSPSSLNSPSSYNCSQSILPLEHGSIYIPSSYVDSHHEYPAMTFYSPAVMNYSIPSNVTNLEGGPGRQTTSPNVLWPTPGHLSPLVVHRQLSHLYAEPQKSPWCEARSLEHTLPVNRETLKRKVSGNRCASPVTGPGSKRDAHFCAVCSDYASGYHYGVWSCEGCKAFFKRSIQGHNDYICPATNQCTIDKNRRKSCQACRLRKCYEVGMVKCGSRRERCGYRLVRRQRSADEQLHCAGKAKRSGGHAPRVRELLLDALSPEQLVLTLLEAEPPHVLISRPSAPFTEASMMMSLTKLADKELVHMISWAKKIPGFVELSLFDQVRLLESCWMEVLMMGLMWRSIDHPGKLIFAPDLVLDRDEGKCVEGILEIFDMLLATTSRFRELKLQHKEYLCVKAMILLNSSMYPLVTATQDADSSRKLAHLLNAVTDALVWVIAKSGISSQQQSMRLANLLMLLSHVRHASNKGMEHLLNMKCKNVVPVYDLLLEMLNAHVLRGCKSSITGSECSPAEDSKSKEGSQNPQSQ
The target of another data set is T1, Estrogen receptor (Homo sapiens, UniProt P03372).
T1 sequence (P03372 whole entry): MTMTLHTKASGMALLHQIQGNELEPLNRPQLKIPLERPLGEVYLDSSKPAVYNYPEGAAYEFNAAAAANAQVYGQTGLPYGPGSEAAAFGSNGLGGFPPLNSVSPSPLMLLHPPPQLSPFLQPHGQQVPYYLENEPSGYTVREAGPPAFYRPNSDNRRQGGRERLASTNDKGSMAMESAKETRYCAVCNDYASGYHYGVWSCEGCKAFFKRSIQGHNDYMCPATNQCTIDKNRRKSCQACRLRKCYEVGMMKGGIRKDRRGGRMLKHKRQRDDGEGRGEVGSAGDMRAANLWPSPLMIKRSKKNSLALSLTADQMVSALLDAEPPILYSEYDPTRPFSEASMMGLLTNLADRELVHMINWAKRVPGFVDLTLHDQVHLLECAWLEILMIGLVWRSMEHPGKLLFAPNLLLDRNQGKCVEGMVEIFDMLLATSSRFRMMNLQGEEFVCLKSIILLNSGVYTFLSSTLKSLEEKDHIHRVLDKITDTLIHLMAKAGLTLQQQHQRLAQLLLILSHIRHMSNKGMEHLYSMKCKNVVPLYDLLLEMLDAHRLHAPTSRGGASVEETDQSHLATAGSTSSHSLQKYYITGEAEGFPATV

The test system of data set [5] is MEL-JUSO. The data set is described as follows: Antiproliferative activity against human MelJuSo cells assessed as cell viability at 50 uM measured after 24 hrs by celltiter-blue assay relative to control. Type of data set: functional. The conditions noted are these: read-out: Activity. In a few lines:
as §2

Data set [6] in a line: Drug metabolism in pH 7.5 PBS assessed as nitric oxide release at 50 uM measured after 90 mins in presence of K3[Fe(CN)6] by 2,3-diaminonaphthalene-based fluorescence assay. In a few lines:
as §1

In a further data set the test system is MDA-MB-231. Kind of data set: Antiproliferative activity against human MDA-MB-231 cells assessed as cell viability at 50 uM measured after 24 hrs by celltiter-blue assay relative to control. It is filed as functional. The conditions noted are these: MDA-MB-231, 24 h, read-out: Activity. In short, it runs like this:
(§3)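 Breast adenocarcinoma lines: MCF-7 grown in Leibovitz's L-15 with 10% FCS and 1% pen/strep without CO2; MDA-MB-231 grown in DMEM with 10% FCS and 1% pen/strep at 5% CO2; both at 37 °C. Viability measured after 24 h treatment at 50 μM vs DMSO. Three independent experiments (n = 9); mean ± SEM, ANOVA/Bonferroni.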

Data set [7] is described as follows: Drug metabolism in human whole blood assessed as nitric oxide release measured after 6 hrs by HPLC analysis. It is filed as ADME, tissue-based. In short, it runs like this: (§4)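 Compound incubated 0 to 6 h in human whole blood at 37 °C; proteins precipitated 1:2 (v/v); supernatant analysed by reversed-phase C18 HPLC at 254 nm, water/MeCN gradient with 0.1% TFA, 3.0 mL/min at 50 °C.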

Data set [8] is described as follows: Retention time of the compound in human whole blood by HPLC analysis. It is filed as ADME, tissue-based. In a few lines:
as §4

Data set [9] is described as follows: Drug metabolism in human whole blood assessed as 5d formation measured after 6 hrs by HPLC analysis. It is filed as ADME, tissue-based. In short, it runs like this: as §4
Data set [10] deals with MEL-JUSO. Kind of data set: Antiproliferative activity against human MelJuSo cells assessed as reduction in number of proliferating cells at 50 uM measured after 48 hrs by cell counting analysis. It is filed as functional, cell-based. In short, it runs like this: (§5)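 A2058 cells plated at 0.5 × 10^6 (24 h) or 0.35 × 10^6 (48 h) per well, Mel-Juso at 0.6 × 10^6 or 0.45 × 10^6. After 24 h cells were treated with 0−50 μM, DMSO as control, then counted electronically after 24 or 48 h. Three independent experiments; mean ± SEM, ANOVA/Bonferroni vs DMSO.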

A short description of data set [11]: Effect on ER/PI3K pathway in HUVEC assessed as upregulation of COX2 expression up to 20 uM measured after 24 hrs by Western blot analysis. Particulars: human. It is filed as ADME, cell-based. In a few lines:
(§6)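 HUVEC treated 24 h with test compounds at various concentrations, with tamoxifen or 17β-estradiol as references, vs DMSO; COX-2 protein detected by Western blotting. Four independent experiments.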
Background: A western blot detects proteins with antibodies after separation by electrophoresis.

The subject of a further data set is MCF7. Kind of data set: Antiproliferative activity against human MCF7 cells assessed as cell viability at 50 uM measured after 24 hrs by celltiter-blue assay relative to control. Type of data set: functional. Particulars: MCF7, 24 h, read-out: Activity. In short, it runs like this:
as §3

For data set [12], the system named is A2058. The data set is described as follows: Antiproliferative activity against human A2058 cells assessed as reduction in number of proliferating cells at 50 uM measured after 48 hrs by cell counting analysis. Type of data set: functional, cell-based. In short, it runs like this:
as §5

Data set [13] can be described thus: Cytotoxicity against HUVEC assessed as cell viability at 50 uM measured after 24 hrs by celltiter-blue assay. It is filed as cell-based. The conditions noted are these: human, HUVEC cells; read-out: Activity. In a few lines:
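HUVEC grown in endothelial cell growth medium at 37 °C, seeded at 7 × 10^4 cells/well in 96-well plates, treated 24 h with test compound up to 50 μM, DMSO as control; viability read as in the group's earlier method.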

The nature of data set [14]: Effect on ER/PI3K pathway in HUVEC assessed as change COX2 expression up to 1 uM measured after 24 hrs by Western blot analysis. It is filed as ADME, cell-based. The conditions noted are these: human. In a few lines:
as §6

In data set [15] the test system is MEL-JUSO. Kind of data set: Antiproliferative activity against human MelJuSo cells assessed as reduction in cell viability measured after 24 hrs by celltiter-blue assay. It is filed as functional, cell-based. In short, it runs like this: as §2
The subject of data set [16] is A2058. Kind of data set: Antiproliferative activity against human A2058 cells assessed as reduction in cell viability measured after 24 hrs by celltiter-blue assay. It is filed as functional, cell-based. Particulars: A2058, 24 h. In a few lines:
as §2

The structures appear in SMILES notation. Activity calls are given as the source filed them. No cut-off for these calls is given here.

On to `CS(=O)(=O)c1ccc(C(CCCO[N+](=O)[O-])=C(c2ccccc2)c2ccccc2)cc1`, for which the Drug metabolism was 2% in data set [1], 0.7% in data set [2], 1.3% in [4] and 1.5% in data set [6]. In addition, the viability at 50 µM came out at 117% in the data set on A2058 [3] and 96.5% in the data set on MEL-JUSO [5]. The IC50 against Estrogen receptor beta was 2.7 µM; against Estrogen receptor it was over 5 µM.
With `CC(=O)Oc1ccccc1C(=O)Oc1ccc(CO[N+](=O)[O-])cc1`, the Drug metabolism came out at 4.4% in data set [1], 0.8% in data set [2], 3.6% in data set [4] and 0.2% in [6].
For `CS(=O)(=O)c1ccc(C(CCCCO[N+](=O)[O-])=C(c2ccc(F)cc2)c2ccc(F)cc2)cc1`, the viability at 50 µM is 91.3% with MDA-MB-231, 106% in the data set with A2058 [3], 101% in the data set with MEL-JUSO [5] and 82.8% with MCF7. The Drug metabolism entry is “Metabolite_Detected” in data set [7]; 3.8% in data set [1]; “Metabolite_Detected” in data set [9]; 0.4% in data set [2]; 3.4% in [4]; 2.5% in data set [6]. The Retention_time in data set [8] is recorded as 16.4 min. Besides, the result in the data set with MEL-JUSO [10] and in the data set on A2058 [12] was inactive. The figures for the IC50 against Estrogen receptor beta and against Estrogen receptor were 0.2 µM and over 5 µM, respectively. Also, the Activity entry in data set [11] is reported as “Not Active”. Further, the viability at 24 h, 50 µM in [13] came out at 91.1%.
Take `CCCCC(=C(c1ccc(F)cc1)c1ccc(F)cc1)c1ccc(S(C)(=O)=O)cc1`: the viability at 50 µM in the data set on A2058 [3] is 117%; with MEL-JUSO [5] it was 75.4%.
As for `CC/C(=C(\c1ccccc1)c1ccc(OCCN(C)C)cc1)c1ccccc1` [TAMOXIFEN], the outcome in data set [14] was Active. Also, the EC50 is 14.6 µM in the data set on MEL-JUSO [15] and 12.5 µM in the data set with A2058 [16]. For the same compound, the figures for the viability at 50 µM in the data set on A2058 [3] and in the data set with MEL-JUSO [5] were 1.8% and 1%, respectively.
With `CS(=O)(=O)c1ccc(C(CCCCO)=C(c2ccccc2)c2ccccc2)cc1`, the viability at 50 µM came out at 106% with A2058 [3] and 68.6% in the data set with MEL-JUSO [5]. Further, the IC50 against Estrogen receptor beta is 1.4 µM; against Estrogen receptor it was over 5 µM.

One may read the IC50 as the midpoint of a concentration-inhibition curve. For orientation: EC50 means the concentration giving half of the maximal effect.
